ChEMBL document CHEMBL5058577, “EUbOPEN Chemogenomics Library 2 (Multiplex)” (2022)

Test system: HEK-293T
Test: Multiplex assay against HEK293T
Type: toxicity, cell-based
Conditions: human
How it was run: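 On a CQ1 microscope at 37°C and 5% CO2, live cells were imaged after compound addition. They had been stained at seeding with Hoechst33342, BioTracker Green Microtubule Cytoskeleton Dye, MitoTracker Red and Annexin V Alexa Fluor 680. CellPathfinder machine-learning gating assigned cells to Hoechst high-intensity objects or normal cells, normal cells to healthy, pyknosed or fragmented nuclei, and pyknosed cells to mitotic or apoptotic. Tubulin, mitochondrial-mass and membrane-permeability phenotypes are per cents of healthy-nucleus cells.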

[1] = 12 h, 1 µM, compound concentration 1 uM, replicate 1
[2] = 12 h, 1 µM, compound concentration 1 uM, replicate 2
[3] = 12 h, 10 µM, compound concentration 10 uM, replicate 1
[4] = 12 h, 10 µM, compound concentration 10 uM, replicate 2
[5] = 24 h, 1 µM, compound concentration 1 uM, replicate 1
[6] = 24 h, 1 µM, compound concentration 1 uM, replicate 2
[7] = 24 h, 10 µM, compound concentration 10 uM, replicate 1
[8] = 24 h, 10 µM, compound concentration 10 uM, replicate 2
[9] = 48 h, 1 µM, compound concentration 1 uM, replicate 1
[10] = 48 h, 1 µM, compound concentration 1 uM, replicate 2
[11] = 48 h, 10 µM, compound concentration 10 uM, replicate 1
[12] = 48 h, 10 µM, compound concentration 10 uM, replicate 2

Compound: COC[C@@H](c1ccc(C(F)(F)F)cc1)N1CCN(C2(C)CCN(C(=O)c3c(C)ncnc3C)CC2)C[C@@H]1C.O=C(O)/C=C\C(=O)O [VICRIVIROC MALEATE]
- Population Apoptotic (%) [1]: 46%
- Population Fragmented Nuclei (%) [1]: 7%
- Population Healthy Nuclei (%) [1]: 80%
- Population Hoechst High Intensity Objects (%) [1]: 9%
- Population Membrane Permeable-Phenotype (%) [1]: 0%
- Population Mitochondria Different-Phenotype (%) [1]: 47%
- Population Mitotic Cells (%) [1]: 53%
- Population Normal (%) [1]: 90%
- Population Pyknosed Nuclei (%) [1]: 12%
- Population Tubulin-Different-Phenotype (%) [1]: 27%
- Total Cell Count [1]: 406
- Population Apoptotic (%) [2]: 45%
- Population Hoechst High Intensity Objects (%) [2]: 5%
- Population Mitochondria Different-Phenotype (%) [2]: 51%
- Population Mitotic Cells (%) [2]: 54%
- Population Normal (%) [2]: 94%
- Population Pyknosed Nuclei (%) [2]: 11%
- Population Tubulin-Different-Phenotype (%) [2]: 17%
- Total Cell Count [2]: 387
- Population Apoptotic (%) [3]: 44%
- Population Fragmented Nuclei (%) [3]: 6%
- Population Healthy Nuclei (%) [3]: 75%
- Population Hoechst High Intensity Objects (%) [3]: 8%
- Population Membrane Permeable-Phenotype (%) [3]: 0%
- Population Mitochondria Different-Phenotype (%) [3]: 63%
- Population Mitotic Cells (%) [3]: 55%
- Population Normal (%) [3]: 91%
- Population Pyknosed Nuclei (%) [3]: 18%
- Population Tubulin-Different-Phenotype (%) [3]: 57%
- Total Cell Count [3]: 315
- Population Apoptotic (%) [4]: 62%
- Population Fragmented Nuclei (%) [4]: 5%
- Population Healthy Nuclei (%) [4]: 72%
- Population Hoechst High Intensity Objects (%) [4]: 16%
- Population Mitochondria Different-Phenotype (%) [4]: 78%
- Population Mitotic Cells (%) [4]: 37%
- Population Normal (%) [4]: 83%
- Population Pyknosed Nuclei (%) [4]: 21%
- Population Tubulin-Different-Phenotype (%) [4]: 51%
- Total Cell Count [4]: 265
- Population Apoptotic (%) [5]: 30%
- Population Fragmented Nuclei (%) [5]: 9%
- Population Healthy Nuclei (%) [5]: 79%
- Population Hoechst High Intensity Objects (%) [5]: 6%
- Population Membrane Permeable-Phenotype (%) [5]: 0%
- Population Mitochondria Different-Phenotype (%) [5]: 24%
- Population Mitotic Cells (%) [5]: 69%
- Population Normal (%) [5]: 93%
- Population Pyknosed Nuclei (%) [5]: 10%
- Population Tubulin-Different-Phenotype (%) [5]: 21%
- Total Cell Count [5]: 564
- Population Apoptotic (%) [6]: 31%
- Population Healthy Nuclei (%) [6]: 82%
- Population Hoechst High Intensity Objects (%) [6]: 5%
- Population Membrane Permeable-Phenotype (%) [6]: 1%
- Population Mitotic Cells (%) [6]: 68%
- Population Normal (%) [6]: 94%
- Population Pyknosed Nuclei (%) [6]: 8%
- Population Tubulin-Different-Phenotype (%) [6]: 11%
- Total Cell Count [6]: 515
- Population Apoptotic (%) [7]: 34%
- Population Fragmented Nuclei (%) [7]: 6%
- Population Healthy Nuclei (%) [7]: 80%
- Population Hoechst High Intensity Objects (%) [7]: 6%
- Population Membrane Permeable-Phenotype (%) [7]: 0%
- Population Mitochondria Different-Phenotype (%) [7]: 53%
- Population Mitotic Cells (%) [7]: 66%
- Population Normal (%) [7]: 93%
- Population Pyknosed Nuclei (%) [7]: 13%
- Population Tubulin-Different-Phenotype (%) [7]: 49%
- Total Cell Count [7]: 406
- Population Apoptotic (%) [8]: 60%
- Population Fragmented Nuclei (%) [8]: 10%
- Population Healthy Nuclei (%) [8]: 77%
- Population Hoechst High Intensity Objects (%) [8]: 16%
- Population Mitochondria Different-Phenotype (%) [8]: 70%
- Population Mitotic Cells (%) [8]: 39%
- Population Normal (%) [8]: 83%
- Population Pyknosed Nuclei (%) [8]: 12%
- Population Tubulin-Different-Phenotype (%) [8]: 39%
- Total Cell Count [8]: 310
- Population Apoptotic (%) [9]: 21%
- Population Fragmented Nuclei (%) [9]: 11%
- Population Healthy Nuclei (%) [9]: 80%
- Population Hoechst High Intensity Objects (%) [9]: 2%
- Population Membrane Permeable-Phenotype (%) [9]: 1%
- Population Mitochondria Different-Phenotype (%) [9]: 13%
- Population Mitotic Cells (%) [9]: 78%
- Population Normal (%) [9]: 97%
- Population Pyknosed Nuclei (%) [9]: 7%
- Population Tubulin-Different-Phenotype (%) [9]: 12%
- Total Cell Count [9]: 930
- Population Apoptotic (%) [10]: 34%
- Population Fragmented Nuclei (%) [10]: 13%
- Population Healthy Nuclei (%) [10]: 81%
- Population Mitochondria Different-Phenotype (%) [10]: 11%
- Population Mitotic Cells (%) [10]: 65%
- Population Pyknosed Nuclei (%) [10]: 5%
- Population Tubulin-Different-Phenotype (%) [10]: 8%
- Total Cell Count [10]: 751
- Population Apoptotic (%) [11]: 38%
- Population Fragmented Nuclei (%) [11]: 12%
- Population Healthy Nuclei (%) [11]: 75%
- Population Hoechst High Intensity Objects (%) [11]: 4%
- Population Membrane Permeable-Phenotype (%) [11]: 0%
- Population Mitochondria Different-Phenotype (%) [11]: 49%
- Population Mitotic Cells (%) [11]: 61%
- Population Normal (%) [11]: 95%
- Population Pyknosed Nuclei (%) [11]: 11%
- Population Tubulin-Different-Phenotype (%) [11]: 35%
- Total Cell Count [11]: 559
- Population Apoptotic (%) [12]: 53%
- Population Fragmented Nuclei (%) [12]: 14%
- Population Healthy Nuclei (%) [12]: 70%
- Population Hoechst High Intensity Objects (%) [12]: 11%
- Population Mitochondria Different-Phenotype (%) [12]: 50%
- Population Mitotic Cells (%) [12]: 46%
- Population Normal (%) [12]: 88%
- Population Pyknosed Nuclei (%) [12]: 15%
- Population Tubulin-Different-Phenotype (%) [12]: 38%
- Total Cell Count [12]: 394
